pIC50: −log10 of the molar value. Converted amounts (≈) assume the structure as drawn.
What was measured:
[1] = test system: Mycobacterium tuberculosis; test: Antibacterial activity against Mycobacterium tuberculosis H37Rv after 5 days under normoxic condition by resazurin dye-based fluorescence assay; type: functional, organism-based
In short: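 H37Rv grown in 7H9/ADC/glycerol/Tyloxapol to mid-exponential phase, diluted to OD600 0.001 (~2 x 10^4 CFU/mL) in 7H9S with serially diluted compound. Incubated 5 days at 37 °C, then resazurin and Tween-80 added. Fluorescence (ex 530/em 590 nm) read after 24 h, normalised to no-drug and no-bacteria wells.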

Acinetobacter baumannii = test: Antibacterial activity against Acinetobacter baumannii ATCC 19606 by broth microdilution assay; type: functional; settings: ATCC 19606 = CIP 70.34 = JCM 6841
In short: (§1)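 Broth microdilution run essentially per an earlier report. MIC taken as the lowest concentration with no visible growth. Replicates typically agreed within one 2-fold dilution. The median MIC is reported, with a range where the median fell between two tested concentrations.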

HepG2 = test: Cytotoxicity against human HepG2 cells after 24 hrs by resazurin dye-based fluorescence assay; type: cell-based; settings: hepg2, 24 h
In short: (§2)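 HEK293 (3000/well) and HepG2 (5000/well) were grown 24 h in DMEM with 10% FBS at 37 °C, 5% CO2. Cells were then exposed 24 h to a dilution series up to 100 µM (0.5% DMSO). 5 µM resazurin was added for 2 h, read at ex 560/em 590. 1% Triton X-100 served as lysis control. CC50 was derived from the curves.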

[2] = test system: Trypanosoma brucei brucei; test: Antiparasitic activity against bloodstream form of Trypanosoma brucei brucei strain 427 assessed as inhibition of parasitic growth at 40 uM after 48 hrs by resazurin dye-based assay relative to control; type: functional; settings: strain 427, 48 h, read-out: GI
Escherichia coli = test: Antibacterial activity against Escherichia coli ATCC 25922 by broth microdilution assay; type: functional; in short: as §1
Pseudomonas aeruginosa = test: Antibacterial activity against Pseudomonas aeruginosa ATCC 27853 by broth microdilution assay; type: functional; in short: as §1
[3] = test system: Mycobacterium tuberculosis; test: Antibacterial activity against non-replicating Mycobacterium tuberculosis H37Rv after 5 days under hypoxic condition by resazurin dye-based fluorescence assay; type: functional; settings: 120 h
In short: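 Same H37Rv inoculum (OD600 0.001, ~2 x 10^4 CFU/mL) in 7H9S with serially diluted compound. Plates held 5 days at 0.1% oxygen, then resazurin plus Tween-80 added.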

Giardia intestinalis = test: Antiparasitic activity against Giardia lamblia WB trophozoites after 24 to 48 hrs by CellTiter-Glo luminescent cell viability assay; settings: Giardia duodenalis; for IC50: read-out: pIC50 (converted)
Candida albicans = test: Antifungal activity against Candida albicans ATCC 90028 by broth microdilution assay; type: functional; in short: as §1
Staphylococcus aureus = test: Antibacterial activity against methicillin-resistant Staphylococcus aureus ATCC […] by broth microdilution assay; type: functional
Cryptococcus neoformans = test: Antifungal activity against Cryptococcus neoformans H99 ATCC […] broth microdilution assay; type: functional; settings: var. grubii H99 ATCC 208821; in short: as §1
Klebsiella pneumoniae = test: Antibacterial activity against Klebsiella pneumoniae 700603 by broth microdilution assay; type: functional; in short: as §1
HEK293 = test: Cytotoxicity against HEK293 cells after 24 hrs by resazurin dye-based fluorescence assay; type: cell-based; settings: human, hek293, 24 h; in short: as §2
[4] = test system: Trypanosoma brucei brucei; test: Antiparasitic activity against bloodstream form of Trypanosoma brucei brucei strain 427 after 48 hrs by resazurin dye-based assay; type: functional, organism-based; settings: strain 427, 48 h; for pIC50: read-out: IC50; for IC50: read-out: pIC50 (converted)
physchem [5] = settings: PBS, pH 7.4
physchem [6] = settings: water
[7] = Metabolic stability in human plasma assessed as parent compound remaining at 3 uM after 2 hrs by LC-MS/MS analysis
[8] = Apparent permeability across apical to basolateral side in human Caco2 cells assessed as mean drug recovery at 2 uM after 2 hrs by lucifer yellow dye-based LC-MS/MS analysis; settings: caco-2, 2 h
Clostridioides difficile = test: Antibacterial activity against Clostridium difficile 630 ATCC BAA-1382 by broth microdilution assay; type: functional; in short: as §1
[9] = test system: Mycobacterium tuberculosis; test: Antibacterial activity against Mycobacterium tuberculosis H37Rv assessed as inhibition of bacterial growth at 32 ug/ml after 5 days under normoxic condition by resazurin dye-based fluorescence assay relative to control; type: functional; settings: 120 h, read-out: GI
Entamoeba histolytica = test: Antiparasitic activity against Entamoeba histolytica HM-1:IMSS trophozoites after 24 to 48 hrs by CellTiter-Glo luminescent cell viability assay; type: functional, organism-based; settings: read-out: IC50
In short: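 Axenic trophozoites were kept in TYI-S-33 with penicillin (100 U/mL) and streptomycin (100 µg/mL) and harvested in log phase. 5000 parasites per well were exposed to a final 8-point two-fold series of 0.39–50 µM, from 10 mM DMSO stocks. Plates were incubated 24–48 h at 37 °C under anaerobic conditions. ATP luminescence viability was read in triplicate. Percent inhibition is given at the highest concentration tested.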

[10] = Metabolic stability in CD-1 mouse plasma assessed as parent compound remaining at 3 uM after 2 hrs by LC-MS/MS analysis
[11] = Metabolic stability in human liver microsomes assessed as parent compound remaining at 3 uM after 2 hrs by LC-MS/MS analysis
[12] = Metabolic stability in CD-1 mouse liver microsomes assessed as parent compound remaining at 3 uM after 2 hrs by LC-MS/MS analysis

## O=c1[nH]ccn2cc([N+](=O)[O-])nc12
[1]
  MIC: >32 µg/mL
Acinetobacter baumannii
  MIC: > 32 µg/mL
HepG2
  CC50: > 100 µM
[2]
  inhibition of growth at 40 µM: 97%
Escherichia coli
  MIC: > 32 µg/mL
Pseudomonas aeruginosa
  MIC: > 32 µg/mL
[3]
  MIC: > 32 µg/mL
Giardia intestinalis
  pIC50: < 4.60
  IC50: > 25.1 µM
Candida albicans
  MIC: > 32 µg/mL
Staphylococcus aureus
  MIC: > 32 µg/mL
Cryptococcus neoformans
  MIC: > 32 µg/mL
Klebsiella pneumoniae
  MIC: > 32 µg/mL
HEK293
  CC50: > 100 µM

## O=c1c2nc([N+](=O)[O-])cn2ccn1Cc1ccccn1
[1]
  MIC: >32 µg/mL
Acinetobacter baumannii
  MIC: > 32 µg/mL
HepG2
  CC50: > 100 µM
Escherichia coli
  MIC: > 32 µg/mL
Pseudomonas aeruginosa
  MIC: > 32 µg/mL
[3]
  MIC: > 32 µg/mL
Giardia intestinalis
  pIC50: 4.85
  IC50: 15.8 µM
Candida albicans
  MIC: > 32 µg/mL
[4]
  pIC50: 5.01
  IC50: 10 µM
Staphylococcus aureus
  MIC: > 32 µg/mL
Physchem [5]
  solubility kinetic at 24 h, 200 µM: 184 µM (≈ 49.9 µg/mL)
Physchem [6]
  solubility kinetic at 24 h, 200 µM: 176 µM (≈ 47.7 µg/mL)
Cryptococcus neoformans
  MIC: > 32 µg/mL
Klebsiella pneumoniae
  MIC: > 32 µg/mL
HEK293
  CC50: > 100 µM

## O=C(Cn1ccn2cc([N+](=O)[O-])nc2c1=O)N1CCOCC1
[1]
  MIC: >32 µg/mL
Acinetobacter baumannii
  MIC: > 32 µg/mL
HepG2
  CC50: > 100 µM
Escherichia coli
  MIC: > 32 µg/mL
Pseudomonas aeruginosa
  MIC: > 32 µg/mL
[3]
  MIC: > 32 µg/mL
Giardia intestinalis
  pIC50: < 4.30
  IC50: > 50.1 µM
Candida albicans
  MIC: > 32 µg/mL
[4]
  pIC50: 5.39
  IC50: 3.98 µM
Staphylococcus aureus
  MIC: > 32 µg/mL
Cryptococcus neoformans
  MIC: > 32 µg/mL
Klebsiella pneumoniae
  MIC: > 32 µg/mL
HEK293
  CC50: > 100 µM

## CC1CC(OC(=O)C(O)c2ccccc2)CC(C)(C)N1C (stereo unspecified) [EUCATROPINE]
[7]
  Stability: 21%

## CC(C)NCC(O)COc1cccc2ccccc12 (stereo unspecified) [PROPRANOLOL]
[8]
  Drug recovery: 70%

## O=c1c2nc([N+](=O)[O-])cn2ccn1Cc1ccc(F)cc1F
[1]
  MIC: 16 to 32 µg/mL
Acinetobacter baumannii
  MIC: > 32 µg/mL
HepG2
  CC50: > 100 µM
Escherichia coli
  MIC: > 32 µg/mL
Pseudomonas aeruginosa
  MIC: > 32 µg/mL
[3]
  MIC: > 32 µg/mL
Giardia intestinalis
  pIC50: < 4.30
  IC50: > 50.1 µM
Candida albicans
  MIC: > 32 µg/mL
[4]
  pIC50: < 4.40
  IC50: > 39.8 µM
Staphylococcus aureus
  MIC: > 32 µg/mL
Cryptococcus neoformans
  MIC: > 32 µg/mL
Klebsiella pneumoniae
  MIC: > 32 µg/mL
HEK293
  CC50: > 100 µM

## O=C(NO)c1nc([N+](=O)[O-])cn1Cc1ccc(OC(F)(F)F)cc1
[1]
  MIC: >32 µg/mL
Clostridioides difficile
  MIC: 16 to 64 µg/mL (≈ 46.2 to 185 µM)
[3]
  MIC: > 32 µg/mL
Giardia intestinalis
  pIC50: 5.12 to 5.57
[9]
  inhibition of growth at 32 µg/mL: 60 to 75%
Entamoeba histolytica
  pIC50: 4.35 to 5.00

## Cc1ccc(Cn2ccn3cc([N+](=O)[O-])nc3c2=O)cc1
Acinetobacter baumannii
  MIC: > 32 µg/mL
[10]
  Stability: > 99%
[11]
  Stability: 97%
[12]
  Stability: 96%
Escherichia coli
  MIC: > 32 µg/mL
Clostridioides difficile
  MIC: > 64 µg/mL
Pseudomonas aeruginosa
  MIC: > 32 µg/mL
Giardia intestinalis
  pIC50: 5.47
  IC50: 3.16 µM
Candida albicans
  MIC: > 32 µg/mL
Staphylococcus aureus
  MIC: > 32 µg/mL
Cryptococcus neoformans
  MIC: > 32 µg/mL
Klebsiella pneumoniae
  MIC: > 32 µg/mL
Entamoeba histolytica
  pIC50: < 4.30
[7]
  Stability: > 99%

## O=c1c2nc([N+](=O)[O-])cn2ccn1Cc1ccccc1OC(F)(F)F
[1]
  MIC: 1 µg/mL (≈ 2.82 µM)
Acinetobacter baumannii
  MIC: > 32 µg/mL
[11]
  Stability: > 99%
HepG2
  CC50: > 100 µM
[12]
  Stability: > 99%
Escherichia coli
  MIC: > 32 µg/mL
Pseudomonas aeruginosa
  MIC: > 32 µg/mL
[3]
  MIC: 8 µg/mL (≈ 22.6 µM)
Giardia intestinalis
  pIC50: 5.09
  IC50: 7.94 µM
Candida albicans
  MIC: > 32 µg/mL
[4]
  pIC50: 5.22
  IC50: 6.31 µM
Staphylococcus aureus
  MIC: > 32 µg/mL
Cryptococcus neoformans
  MIC: > 32 µg/mL
Klebsiella pneumoniae
  MIC: > 32 µg/mL
HEK293
  CC50: > 100 µM
